{"source": "ChEMBL document CHEMBL4229530", "about": "“5-Adamantan thiadiazole-based thiazolidinones as antimicrobial agents. Design, synthesis, molecular docking and evaluation” (2018)", "key": {"Aspergillus ochraceus": {"tested_on": "Aspergillus ochraceus", "assay": "Antifungal activity against Aspergillus ochraceus ATCC 12066 after 72 hrs by serial dilution assay", "format": "functional", "conditions": "ATCC 12066, 72 h", "method_in_brief": "(§1)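 Modified microdilution: fungal spores washed off malt agar with sterile 0.85% saline plus 0.1% Tween 80, adjusted to about 1.0×10^5 per 100 µL well. Compounds in 5% DMSO (0.001-1.0 mg/ml) in malt broth; 72 h at 28°C on rotary shaker (160 rpm). MIC is lowest concentration without visible growth under binocular microscope. Bifonazole and ketoconazole controls (1-3500 µg/mL); three independent experiments in duplicate.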"}, "Penicillium verrucosum": {"tested_on": "Penicillium verrucosum", "assay": "Antifungal activity against Penicillium cyclopium var verucosum after 72 hrs by serial dilution assay", "format": "functional", "method_in_brief": "as §1"}, "Candida albicans": {"tested_on": "Candida albicans", "assay": "Antifungal activity against Candida albicans after 72 hrs by serial dilution assay", "format": "functional", "method_in_brief": "as §1"}, "Penicillium ochrochloron": {"tested_on": "Penicillium ochrochloron", "assay": "Antifungal activity against Penicillium ochrochloron ATCC 9112 after 72 hrs by serial dilution assay", "format": "functional", "conditions": "ATCC 9112, 72 h", "method_in_brief": "as §1"}, "Talaromyces funiculosus": {"tested_on": "Talaromyces funiculosus", "assay": "Antifungal activity against Penicillium funiculosum ATCC 36839 after 72 hrs by serial dilution assay", "format": "functional", "conditions": "ATCC 36839, 72 h", "method_in_brief": "as §1"}, "Aspergillus niger": {"tested_on": "Aspergillus niger", "assay": "Antifungal activity against Aspergillus niger ATCC 6275 after 72 hrs by serial dilution assay", "format": "functional", "conditions": "ATCC 6275, 72 h", "method_in_brief": "as §1"}, "Aspergillus fumigatus": {"tested_on": "Aspergillus fumigatus", "assay": "Antifungal activity against Aspergillus fumigatus isolate 1022 after 72 hrs by serial dilution assay", "format": "functional", "conditions": "isolate 1022, 72 h", "method_in_brief": "as §1"}, "Trichoderma viride": {"tested_on": "Trichoderma viride", "assay": "Antifungal activity against Trichoderma viride IAM 5061 after 72 hrs by serial dilution assay", "format": "functional", "conditions": "IAM 5061, 72 h", "method_in_brief": "as §1"}, "Aspergillus versicolor": {"tested_on": "Aspergillus versicolor", "assay": "Antifungal activity against Aspergillus versicolor ATCC 11730 after 72 hrs by serial dilution assay", "format": "functional", "conditions": "ATCC 11730, 72 h", "method_in_brief": "as §1"}, "Bacillus cereus": {"tested_on": "Bacillus cereus", "assay": "Antibacterial activity against Bacillus cereus after 24 hrs by INT dye based microdilution assay", "format": "functional", "method_in_brief": "(§2)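 Broth microdilution in tryptic soy broth: overnight bacterial culture adjusted to 1×10^5 CFU/mL, 1.0×10^4 CFU per well; compounds dissolved in 5% DMSO, tested at 0.001-1.0 mg/ml; 24 h at 37°C. Streptomycin and ampicillin as positive controls, 5% DMSO as negative control; duplicate, repeated three times.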"}, "Salmonella typhimurium": {"tested_on": "Salmonella typhimurium", "assay": "Antibacterial activity against Salmonella typhimurium ATCC 13311 after 24 hrs by INT dye based microdilution assay", "format": "functional, Salmonella enterica subsp. enterica serovar Typhimurium", "conditions": "Salmonella enterica, ATCC 13311, 24 h", "method_in_brief": "as §2"}, "Staphylococcus aureus [1]": {"tested_on": "Staphylococcus aureus", "assay": "Antibacterial activity against Staphylococcus aureus ATCC 6538 after 24 hrs by INT dye based microdilution assay", "format": "functional", "conditions": "ATCC 6538, 24 h", "method_in_brief": "as §2"}, "Pseudomonas aeruginosa [2]": {"tested_on": "Pseudomonas aeruginosa", "assay": "Antibacterial activity against Pseudomonas aeruginosa ATCC 27853 after 24 hrs by INT dye based microdilution assay", "format": "functional", "conditions": "ATCC 27853, 24 h", "method_in_brief": "as §2"}, "Enterobacter cloacae": {"tested_on": "Enterobacter cloacae", "assay": "Antibacterial activity against Enterobacter cloacae after 24 hrs by INT dye based microdilution assay", "format": "functional", "method_in_brief": "as §2"}, "Micrococcus flavus": {"tested_on": "Micrococcus flavus", "assay": "Antibacterial activity against Micrococcus flavus ATCC 10240 after 24 hrs by INT dye based microdilution assay", "format": "functional", "conditions": "ATCC 10240, 24 h", "method_in_brief": "as §2"}, "Listeria monocytogenes [3]": {"tested_on": "Listeria monocytogenes", "assay": "Antibacterial activity against Listeria monocytogenes NCTC 7973 after 24 hrs by INT dye based microdilution assay", "format": "functional", "conditions": "NCTC 7973, 24 h", "method_in_brief": "as §2"}, "Escherichia coli [4]": {"tested_on": "Escherichia coli", "assay": "Antibacterial activity against Escherichia coli ATCC 35210 after 24 hrs by INT dye based microdilution assay", "format": "functional", "conditions": "ATCC 35210, 24 h", "method_in_brief": "as §2"}, "Escherichia coli [5]": {"tested_on": "Escherichia coli", "assay": "Antibacterial activity against drug-resistant Escherichia coli after 24 hrs by INT dye based microdilution assay", "format": "functional", "method_in_brief": "(§3)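 Broth microdilution in tryptic soy broth. Overnight culture adjusted to 1×10^5 CFU/mL, giving 1.0×10^4 CFU per well. Compounds dissolved in 5% DMSO and tested at 0.001-1.0 mg/ml. Plates incubated 24 h at 37°C. INT (0.2 mg/mL) then added, with 30 min at 37°C. Duplicate, repeated three times.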"}, "Pseudomonas aeruginosa [6]": {"tested_on": "Pseudomonas aeruginosa", "assay": "Antibacterial activity against drug-resistant Pseudomonas aeruginosa after 24 hrs by INT dye based microdilution assay", "format": "functional", "method_in_brief": "as §3"}, "Staphylococcus aureus [7]": {"tested_on": "Staphylococcus aureus", "assay": "Antibacterial activity against methicillin-resistant Staphylococcus aureus after 24 hrs by INT dye based microdilution assay", "format": "functional", "method_in_brief": "as §3"}, "Listeria monocytogenes [8]": {"tested_on": "Listeria monocytogenes", "assay": "Potency index, ratio of streptomycin MIC to compound MIC for antibacterial activity against Listeria monocytogenes NCTC 7973", "format": "functional"}, "Listeria monocytogenes [9]": {"tested_on": "Listeria monocytogenes", "assay": "Potency index, ratio of ampicillin MIC to compound MIC for antibacterial activity against Listeria monocytogenes NCTC 7973", "format": "functional"}}}
{"smiles": "CC(=O)N1CCN(c2ccc(OCC3COC(Cn4ccnc4)(c4ccc(Cl)cc4Cl)O3)cc2)CC1", "note": "(configuration not stated) [KETOCONAZOLE]", "values": [{"measurement": "MIC", "setting": "Aspergillus ochraceus", "result": 380, "unit": "µM"}, {"measurement": "MIC", "setting": "Penicillium verrucosum", "result": 0.376, "unit": "µM"}, {"measurement": "MIC", "setting": "Candida albicans", "result": 376, "unit": "µM"}, {"measurement": "MIC", "setting": "Penicillium ochrochloron", "result": 3800, "unit": "µM"}, {"measurement": "MIC", "setting": "Talaromyces funiculosus", "result": 380, "unit": "µM"}, {"measurement": "MIC", "setting": "Aspergillus niger", "result": 380, "unit": "µM"}, {"measurement": "MIC", "setting": "Aspergillus fumigatus", "result": 380, "unit": "µM"}, {"measurement": "MIC", "setting": "Trichoderma viride", "result": 4750, "unit": "µM"}, {"measurement": "MIC", "setting": "Aspergillus versicolor", "result": 2850, "unit": "µM"}]}
{"smiles": "O=C1N/C(=N\\c2nnc(C34CC5CC(CC(C5)C3)C4)s2)S/C1=C/c1cccc(Cl)c1", "values": [{"measurement": "MIC", "setting": "Aspergillus ochraceus", "result": 68, "unit": "µM"}, {"measurement": "MIC", "setting": "Bacillus cereus", "result": 66, "unit": "µM"}, {"measurement": "MIC", "setting": "Candida albicans", "result": 274, "unit": "µM"}, {"measurement": "MIC", "setting": "Penicillium ochrochloron", "result": 68, "unit": "µM"}, {"measurement": "MIC", "setting": "Salmonella typhimurium", "result": 66, "unit": "µM"}, {"measurement": "MIC", "setting": "Staphylococcus aureus [1]", "result": 0.088, "unit": "µM"}, {"measurement": "MIC", "setting": "Talaromyces funiculosus", "result": 137, "unit": "µM"}, {"measurement": "MIC", "setting": "Pseudomonas aeruginosa [2]", "result": 66, "unit": "µM"}, {"measurement": "MIC", "setting": "Aspergillus niger", "result": 137, "unit": "µM"}, {"measurement": "MIC", "setting": "Enterobacter cloacae", "result": 137, "unit": "µM"}, {"measurement": "MIC", "setting": "Micrococcus flavus", "result": 66, "unit": "µM"}, {"measurement": "MIC", "setting": "Aspergillus fumigatus", "result": 137, "unit": "µM"}, {"measurement": "MIC", "setting": "Listeria monocytogenes [3]", "result": 137, "unit": "µM"}, {"measurement": "MIC", "setting": "Trichoderma viride", "result": 68, "unit": "µM"}, {"measurement": "MIC", "setting": "Aspergillus versicolor", "result": 68, "unit": "µM"}, {"measurement": "MIC", "setting": "Escherichia coli [4]", "result": 0.066, "unit": "µM"}]}
{"smiles": "O=C1N/C(=N\\c2nnc(C34CC5CC(CC(C5)C3)C4)s2)S/C1=C/c1ccc(O)cc1", "values": [{"measurement": "MIC", "setting": "Aspergillus ochraceus", "result": 71, "unit": "µM"}, {"measurement": "MIC", "setting": "Bacillus cereus", "result": 34, "unit": "µM"}, {"measurement": "MIC", "setting": "Candida albicans", "result": 284, "unit": "µM"}, {"measurement": "MIC", "setting": "Penicillium ochrochloron", "result": 142, "unit": "µM"}, {"measurement": "MIC", "setting": "Salmonella typhimurium", "result": 34, "unit": "µM"}, {"measurement": "MIC", "setting": "Staphylococcus aureus [1]", "result": 0.068, "unit": "µM"}, {"measurement": "MIC", "setting": "Talaromyces funiculosus", "result": 71, "unit": "µM"}, {"measurement": "MIC", "setting": "Pseudomonas aeruginosa [2]", "result": 34, "unit": "µM"}, {"measurement": "MIC", "setting": "Aspergillus niger", "result": 142, "unit": "µM"}, {"measurement": "MIC", "setting": "Enterobacter cloacae", "result": 34, "unit": "µM"}, {"measurement": "MIC", "setting": "Micrococcus flavus", "result": 142, "unit": "µM"}, {"measurement": "MIC", "setting": "Aspergillus fumigatus", "result": 142, "unit": "µM"}, {"measurement": "MIC", "setting": "Listeria monocytogenes [3]", "result": 284, "unit": "µM"}, {"measurement": "MIC", "setting": "Trichoderma viride", "result": 71, "unit": "µM"}, {"measurement": "MIC", "setting": "Aspergillus versicolor", "result": 71, "unit": "µM"}, {"measurement": "MIC", "setting": "Escherichia coli [4]", "result": 0.091, "unit": "µM"}]}
{"smiles": "O=C1N/C(=N\\c2nnc(C34CC5CC(CC(C5)C3)C4)s2)S/C1=C/c1cccc([N+](=O)[O-])c1", "values": [{"measurement": "MIC", "setting": "Aspergillus ochraceus", "result": 107, "unit": "µM"}, {"measurement": "MIC", "setting": "Escherichia coli [5]", "result": 0.0535, "unit": "µM"}, {"measurement": "MIC", "setting": "Bacillus cereus", "result": 21.4, "unit": "µM"}, {"measurement": "MIC", "setting": "Penicillium verrucosum", "result": 0.107, "unit": "µM"}, {"measurement": "MIC", "setting": "Penicillium ochrochloron", "result": 214, "unit": "µM"}, {"measurement": "MIC", "setting": "Salmonella typhimurium", "result": 21.4, "unit": "µM"}, {"measurement": "MIC", "setting": "Staphylococcus aureus [1]", "result": 0.0418, "unit": "µM"}, {"measurement": "MIC", "setting": "Talaromyces funiculosus", "result": 107, "unit": "µM"}, {"measurement": "MIC", "setting": "Pseudomonas aeruginosa [2]", "result": 21.4, "unit": "µM"}, {"measurement": "MIC", "setting": "Aspergillus niger", "result": 214, "unit": "µM"}, {"measurement": "MIC", "setting": "Enterobacter cloacae", "result": 41.8, "unit": "µM"}, {"measurement": "MIC", "setting": "Micrococcus flavus", "result": 41.8, "unit": "µM"}, {"measurement": "MIC", "setting": "Aspergillus fumigatus", "result": 107, "unit": "µM"}, {"measurement": "MIC", "setting": "Listeria monocytogenes [3]", "result": 17, "unit": "µM"}, {"measurement": "MIC", "setting": "Pseudomonas aeruginosa [6]", "result": 53.5, "unit": "µM"}, {"measurement": "MIC", "setting": "Staphylococcus aureus [7]", "result": 0.107, "unit": "µM"}, {"measurement": "MIC", "setting": "Trichoderma viride", "result": 53.5, "unit": "µM"}, {"measurement": "MIC", "setting": "Aspergillus versicolor", "result": 107, "unit": "µM"}, {"measurement": "Ratio", "setting": "Listeria monocytogenes [8]", "result": 20}, {"measurement": "MIC", "setting": "Escherichia coli [4]", "result": 0.0418, "unit": "µM"}, {"measurement": "Ratio", "setting": "Listeria monocytogenes [9]", "result": 29}]}
